Our source for the Activity and MIC values is ChEMBL document CHEMBL1155142, “Promoter and transcription analysis of penicillin-binding protein genes in Streptococcus gordonii” (2007).

Test [1] deals with Streptococcus gordonii. Put plainly: Increase in pbp2B gene expression in penicillin-resistant Streptococcus gordonii with penicillin binding protein PR1_2 evolved mutation assessed as relative luciferase units relative to control. The format is functional. In outline: (§1)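 pbp promoter–luc transcriptional fusions integrated into the chromosome of resistant strain PR1_2evolved. Cells grown at 37°C in BHI without aeration from a 1/100 overnight inoculum. Penicillin G at 1/2× or 1/8× MIC added at OD620 0.12. Samples taken into sodium citrate pH 5.5, with 1 mM D-luciferin solution in glycylglycine/MgSO4 buffer added. Light read 10 s at 22°C; RLU normalised to OD620, expressed as % of untreated; means of six experiments.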

Test [2] concerns Streptococcus gordonii. Put plainly: Antibacterial activity against Streptococcus gordonii with non penicillin binding protein mutation. The format is functional.
For test [3], the system named is Streptococcus gordonii. Put plainly: Antibacterial activity against Streptococcus gordonii with penicillin binding protein mutation. The format is functional.
For test [4], the system named is Streptococcus gordonii. Put plainly: Antibacterial activity against penicillin-resistant Streptococcus gordonii with penicillin binding protein PR1_2 evolved mutation. The format is functional.
The subject of test [5] is Streptococcus gordonii. Put plainly: Antibacterial activity against wild type penicillin-susceptible Streptococcus gordonii at 4 times MIC. Format: functional, organism-based. In a few lines: (§2)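 S. gordonii was grown at 37°C in BHI broth without aeration from a 1/100 inoculum of an overnight culture. Penicillin G was added once OD620 reached 0.12, and growth was followed by OD620 against an untreated culture.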

Test [6] concerns Streptococcus gordonii. Put plainly: Antibacterial activity against wild type penicillin-susceptible Streptococcus gordonii at 2 times MIC. Format: functional, organism-based. In a few lines:
as §2

The subject of test [7] is Streptococcus gordonii. Nature of the test: Induction of pbp2A gene expression in wild type penicillin-susceptible Streptococcus gordonii assessed as relative luciferase units relative to control. The format is functional, organism-based. In outline:
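The pbp2A promoter was fused to promoterless luc on the chromosome (integrative pJDC9) in S. gordonii grown in BHI at 37°C, and penicillin G was added at OD620 0.12. Samples of 100 µl went into sodium citrate pH 5.5, then 50 µl of 1 mM D-luciferin in glycylglycine/MgSO4 buffer was added. Light was read for 10 s after a 2 s delay at 22°C, normalized to OD620, and expressed as % of the untreated culture.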

Test [8] has as its system Streptococcus gordonii. Put plainly: Increase in pbp1A gene expression in penicillin-resistant Streptococcus gordonii with penicillin binding protein PR1_2 evolved mutation assessed as relative luciferase units relative to control. The format is functional. In outline:
as §1

Test [9] concerns Streptococcus gordonii. Nature of the test: Increase in pbp1B gene expression in penicillin-resistant Streptococcus gordonii with penicillin binding protein PR1_2 evolved mutation assessed as relative luciferase units relative to control. Format: functional. In outline: as §1
For test [10], the system named is Streptococcus gordonii. Put plainly: Increase in pbp2A gene expression in penicillin-resistant Streptococcus gordonii with penicillin binding protein PR1_2 evolved mutation assessed as relative luciferase units relative to control. The format is functional. In a few lines:
as §1

The test system of test [11] is Streptococcus gordonii. Nature of the test: Increase in pbp2X gene expression in penicillin-resistant Streptococcus gordonii with penicillin binding protein PR1_2 evolved mutation assessed as relative luciferase units relative to control. The format is functional. In a few lines: as §1
The subject of test [12] is Streptococcus gordonii. Nature of the test: Increase in pbp1A gene expression in penicillin-resistant Streptococcus gordonii with penicillin binding protein PR1_2 evolved mutation at 1/2 times MIC assessed as relative luciferase units relative to control. The format is functional, organism-based. In outline:
as §1

The subject of test [13] is Streptococcus gordonii. Put plainly: Increase in pbp2A gene expression in penicillin-resistant Streptococcus gordonii with penicillin binding protein PR1_2 evolved mutation at 1/2 times MIC assessed as relative luciferase units relative to control. Format: functional, organism-based. In a few lines:
as §1

Test [14] has as its system Streptococcus gordonii. Put plainly: Increase in pbp1A gene expression in penicillin-resistant Streptococcus gordonii with penicillin binding protein PR1_2 evolved mutation at 1/8 times MIC assessed as relative luciferase units relative to control. The format is functional, organism-based. In outline: as §1
Test [15] has as its system Streptococcus gordonii. Put plainly: Effect on pbp2B gene expression in penicillin-resistant Streptococcus gordonii with penicillin binding protein PR1_2 evolved mutation assessed as relative luciferase units relative to control. The format is functional, organism-based. In outline: as §1
Test [16] deals with Streptococcus gordonii. Put plainly: Effect on pbp2X gene expression in penicillin-resistant Streptococcus gordonii with penicillin binding protein PR1_2 evolved mutation assessed as relative luciferase units relative to control. The format is functional, organism-based. In outline: as §1

Each structure is given as a SMILES string. Converted amounts (≈) assume the structure as drawn. The source made the active and inactive calls.

As a reminder, the MIC is the smallest concentration in the dilution series that meets the test's criterion for growth inhibition. Lower therefore signals a more susceptible organism.

In the case of `CC1(C)S[C@@H]2[C@H](NC(=O)Cc3ccccc3)C(=O)N2[C@H]1C(=O)O` [PENICILLIN G], the Activity in test [1] amounted to 1.39; in test [8], 1.55; in test [9], 0.7; in test [10], 1.59; in test [11] it was 2.1. Further, the MIC worked out at 0.008 µg/mL (≈ 0.0239 µM) in test [2], 0.5 µg/mL (≈ 1.5 µM) in [3] and 2 µg/mL (≈ 5.98 µM) in test [4]. For the same compound, the outcome in test [5], in test [6], in [7], in test [12], in [13] and in [14] was Active. In test [16], the outcome was Active. For the same compound, in test [15], the outcome was inactive.
